In PubChem BioAssay AID588748 (Vanderbilt Specialized Chemistry Center, 2011):
pEC50: −log10 of the molar value. Calls of active or inactive are those of the source.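 Rule for the calls: active = a clear dose-dependent boost of the acetylcholine calcium response in rat M2 cells, with a fitted potency; inactive = the rest.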

Biological target: Muscarinic acetylcholine receptor M2 (Rattus norvegicus) (UniProt P10980)
Assay: rat M2 positive allosteric modulation, dose response, counter-screen for M4 PAM project, CHO Gqi5 cells, calcium fluorescence (AID 588748)
Details: CHO rM2/Gqi5 calcium mobilization, PAM mode, FDSS
Summary of the method: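 Material: rat M2/Gqi5 CHO cells; reagent: acetylcholine at EC20, followed by acetylcholine at EC80; times: compound 144 s before EC20 ACh, EC80 ACh 86 s later, 37 °C; detection: Fluo-4 fluorescence of calcium mobilization; measure: EC50 and percent ACh max response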

Sequence of Muscarinic acetylcholine receptor M2 (Rattus norvegicus) (P10980 whole entry, looked up): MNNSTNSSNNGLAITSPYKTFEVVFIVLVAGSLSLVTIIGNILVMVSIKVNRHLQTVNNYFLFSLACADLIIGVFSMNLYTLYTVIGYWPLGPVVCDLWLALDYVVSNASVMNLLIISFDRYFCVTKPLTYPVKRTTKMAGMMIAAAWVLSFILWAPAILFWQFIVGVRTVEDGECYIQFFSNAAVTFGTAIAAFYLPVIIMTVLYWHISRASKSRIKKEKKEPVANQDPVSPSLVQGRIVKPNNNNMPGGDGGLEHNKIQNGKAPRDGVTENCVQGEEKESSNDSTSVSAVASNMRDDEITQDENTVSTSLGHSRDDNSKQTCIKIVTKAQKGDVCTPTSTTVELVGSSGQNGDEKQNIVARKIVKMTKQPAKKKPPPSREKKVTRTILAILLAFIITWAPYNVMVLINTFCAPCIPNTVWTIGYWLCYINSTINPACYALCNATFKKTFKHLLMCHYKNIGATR

Q: With Cc1nc2sc(C(=O)NCc3ccncn3)c(N)c2c(C)c1Cl as the compound, how does the “percent of ACh max response” value (at 30 µM (top of the series)) read?
A: inactive

Q: With Cc1nc2sc(C(=O)NCc3ccncc3)c(N)c2c(C)c1Cl as the compound, how does the “percent of ACh max response” value (at 45.3 µM (top of the series)) read?
A: inactive

Q: Cc1nc2sc(C(=O)NC3CC3)c(N)c2c(C)c1Cl was tested. Which pEC50 did it give?
A: 6.19

Q: Which “percent of ACh max response” value (at 30 µM (top of the series)) does the source give for Cc1nc2sc(C(=O)NCCc3ccncc3)c(N)c2c(C)c1Cl here?
A: inactive

Q: How did the “percent of ACh max response” value (at 45.3 µM (top of the series)) turn out when Cc1nc2sc(C(=O)NCc3cccnc3)c(N)c2c(C)c1Cl was run?
A: inactive

Q: For Cc1nc2sc(C(=O)NCc3ccccc3)c(N)c2c(C)c1Cl, which “percent of ACh max response” value (at 37.4 µM (top of the series)) is on record?
A: inactive

Q: With Cc1nc2sc(C(=O)NCc3ccc4c(c3)OCO4)c(N)c2c(C)c1Cl as the compound, how does the “percent of ACh max response” value (at 36.8 µM (top of the series)) read?
A: inactive

Q: For Cc1nc2sc(C(=O)NCc3nccs3)c(N)c2c(C)c1Cl, which “percent of ACh max response” value (at 30 µM (top of the series)) is on record?
A: inactive

Q: How did the “percent of ACh max response” value (at 30 µM (top of the series)) turn out when Cc1nc2sc(C(=O)NCc3cccc(F)c3F)c(N)c2c(C)c1Cl was run?
A: inactive
